Shown are actives, neighbours in structure and some others; about 1.4% of the full set was active somewhere.
thrombin 1536: thrombin (human) inhibition. P00734. alpha-thrombin, Boc-VPR-AMC fluorogenic substrate cleavage. inhibition, % at 5 µM. 220,000 tested, 0.26% active;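 active = inhibition at or above 40%; inactive = inhibition below 40%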;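 note: 0% = enzyme with no compound and 100% = wells without enzyme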
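signal = AMC fluorescence, 355/460 nm | material = human alpha-thrombin enzyme | control set = enzyme without compound as high, wells lacking enzyme as low | times = reaction at room temperature | read-out basis = percent inhibition scaled between no-compound controls and no-enzyme blanks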
m-calpain inh: blocks pig calpain II enzyme activity; 220,000 tested, 0.37% active; purified calpain II, fluorogenic peptide substrate, 30 min; inhibition, % at 16 µM;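 active = inhibition above about 50%, limit read from the data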
FXIa inh: inhibitors of human coagulation factor XIa. P03951. purified FXIa, Boc-Glu-Ala-Arg-AMC fluorogenic substrate. inhibition, % at 5 µM. 220,000 tested, 0.14% active;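 active = inhibition of at least 40%; inactive = inhibition below 40%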;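 note: fluorescence of freed AMC excited at 355 nm; 0% = enzyme without compound and 100% = no enzyme blank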
FXIIa inh 1536: blocks human coagulation factor XIIa protease activity; P00748; purified FXIIa, Boc-QGR-AMC fluorogenic substrate, 2 h; inhibition, % at 5 µM; 220,000 tested, 0.3% active; in the data active = inhibition above about 40%;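 note: 0% = enzyme with no compound and 100% = blank without enzyme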
Target sequence (P00748 20-372 limits assumed): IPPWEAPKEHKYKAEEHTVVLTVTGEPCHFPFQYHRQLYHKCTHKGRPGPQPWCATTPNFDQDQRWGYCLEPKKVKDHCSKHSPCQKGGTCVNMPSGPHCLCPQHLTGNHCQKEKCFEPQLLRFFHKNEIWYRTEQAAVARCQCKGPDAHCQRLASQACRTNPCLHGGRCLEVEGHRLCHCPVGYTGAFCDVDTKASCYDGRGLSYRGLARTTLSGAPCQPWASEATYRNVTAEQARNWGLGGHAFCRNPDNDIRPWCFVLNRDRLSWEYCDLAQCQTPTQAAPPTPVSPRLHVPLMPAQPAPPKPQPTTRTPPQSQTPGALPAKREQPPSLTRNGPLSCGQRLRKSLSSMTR
Target sequence (P00748 373-615 limits assumed): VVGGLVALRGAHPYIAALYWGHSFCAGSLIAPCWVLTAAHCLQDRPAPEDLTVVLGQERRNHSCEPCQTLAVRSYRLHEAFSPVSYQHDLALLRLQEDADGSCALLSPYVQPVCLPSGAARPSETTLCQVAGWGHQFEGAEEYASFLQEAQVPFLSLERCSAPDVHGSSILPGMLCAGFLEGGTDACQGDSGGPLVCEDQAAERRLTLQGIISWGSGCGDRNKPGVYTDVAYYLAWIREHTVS
KLK5 inh: blocks human kallikrein 5 protease activity; 210,000 tested, 0.59% active; inhibition, % at 5 µM; recombinant hK5, fluorogenic AMC substrate cleavage; Q9Y337;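 active = inhibition of 40% or more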;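 note: 0% = enzyme controls without compound and 100% = no-enzyme blanks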
Active calls of the source: *; i = inactive; / = not tested or not shown.

SMILES	thrombin 1536	m-calpain inh	FXIa inh	FXIIa inh 1536	KLK5 inh
S=C(NCc1ccco1)N/N=C/c1ccc(Cl)cc1	-13	68*	-8	-18	-8
CCOC(=O)c1ccc(NC(=O)Cn2c(-c3nonc3N)nc3ccccc32)cc1	/	59*	4	10	5
CCOC(=O)c1c2c(c(=S)n(-c3ccccc3)c1N)CCC2	3	51*	2	6	-2
N#C/C(=N\Nc1ccccc1)C(N)=S	38	9	35	107*	27
O=C(CSc1ccccn1)N1CCN(c2cccc(Cl)c2)CC1	-2	-14	0	10	-5
C#CCOCCOCCOCCNc1nc(N2CCN(C(=O)Cn3cc(CCCCN)nn3)CC2)nc(N2CCN(C(=O)[C@H](C)n3cc(CCCN=C(N)N)nn3)CC2)n1	38	-8	-6	7	1
Fc1ccc(CNc2nc(-c3ccccc3)nc3ccccc23)cc1	-2	55*	17	15	20
C/C(Cc1ccccc1)=N\NC(=O)CNC(=O)c1ccccc1O	-1	-15	2	7	1
C/C(Cc1ccccc1)=N\NC(=O)CNC(=O)/C=C\c1ccccc1	10	8	51*	24	113*
Cc1ccc([N+](=O)[O-])cc1NC(=S)NC(=O)c1ccco1	-6	6	1	9	-1
CCOC(=O)Cn1c(=O)cc(C)c2cccc(C)c21	-1	73*	-7	2	-5
O=C(O)/C=C/C(=O)N1CCN(S(=O)(=O)c2cc(C(F)(F)F)ccc2Cl)CC1	18	10	34	31	53*
COc1cccc(CNc2ccc3c(c2)ncn3C(C)C)c1OC	30	-5	7	37	58*
O=C(Cc1ccc(F)cc1)N/N=C/c1ccncc1	30	22	19	36	55*
Cc1cc(N2CCN(c3ccccc3)CC2)nc(N)n1	-3	-12	-2	5	-13
COc1ccc(C2CC(=O)C(C(c3ccc(O)cc3)C3C(=O)CC(c4ccc(OC)cc4)CC3=O)C(=O)C2)cc1 (configuration not stated)	34	2	26	45*	50*
CCCCCn1c(=O)c(C(=O)OCC)c(O)c2ccccc21	-8	-10	-6	4	-2
C/C(Cc1ccccc1)=N\NC(=O)CNC(=O)c1cccc(Cl)c1	4	9	8	-3	-1
COc1ccc(Oc2ccc3c(C(F)(F)F)cc(C(F)(F)F)nc3n2)cc1	4	-27	-22	17	-18
CC(C)Cn1c(N)c(C(=O)COC(=O)c2ccc(Cl)cc2)c(=O)n(C)c1=O	-8	81*	-2	2	-2
CC1CCOC2(O1)C(=O)Nc1ccccc12 (configuration not stated)	22	12	31	67*	41*
COc1ccc(-c2nnc(SCC(=O)NC(C)C)n2CC2CCCO2)cc1OC (configuration not stated)	4	35	5	12	-4
CCOc1ncccc1C(=O)N(C)CC(=O)Nc1ccccc1SC	-10	1	4	13	-3
CCN(CC)CCCNC1=C(Cl)C(=O)c2ccccc2C1=O	-1	51*	0	11	/
CSc1cc(C)n(-c2ccccc2)c(=S)c1C(C)=O	20	16	2	18	46*
SMILES	thrombin 1536	m-calpain inh	FXIa inh	FXIIa inh 1536	KLK5 inh
C=CCNc1ccc(N2C(=O)C3CCC(C)CC3C2=O)cc1[N+](=O)[O-] (configuration not stated)	-2	67*	0	9	4
CCOC(=O)c1cc(C)nc(N2CCCCC2)c1C#N	1	-14	1	6	-2
Cc1cc(C)n2nc(SCc3nnc(SCc4ccccc4C)s3)nc2n1	5	0	4	23	-13
COC(=O)c1cc(NC(=O)CC2C(=O)NCCN2C(=O)c2ccccc2)cc(C(=O)OC)c1 (configuration not stated)	0	-5	8	12	17
Cc1cccc(NC(=O)CSc2nnc(-c3ccncc3)n2C)c1	2	-10	21	30	-9
CC(CN1C(C)CCCC1C)OC(=O)c1ccc(Cl)cc1Cl (configuration not stated)	10	17	25	45*	34
CCCCCCN(C(=O)CCCCCN1C(=O)NC(c2ccc(-c3ccccc3)cc2)C(C(=O)OCc2ccccc2)=C1C)C(C(=O)NCCCC)c1cccc(C(=O)OC)c1 (configuration not stated)	-1	-5	1	8	-1
O=C(Cc1ccc(Cl)cc1)Nc1ccc2oc(-c3ccncc3)nc2c1	0	i	-3	7	-3
O=[N+]([O-])c1ccc(Oc2cccc(F)c2)c2ccncc12	3	51*	3	14	7
COc1ccccc1NC(=O)COC(=O)C12CC3CC(CC(Cl)(C3)C1)C2	2	62*	-2	-1	-10
C=C(C)c1cccc(C(C)(C)NC(=O)Nc2ccc(C(C)=O)cc2)c1	36	20	12	11	72*
O=[N+]([O-])c1ccc(Nc2ccccc2)nc1	2	10	11	15	-1
CCC(Sc1nc2sc(C(=O)OC)c(C)c2c(=O)n1N)C(=O)NCC1CCCO1 (configuration not stated)	18	1	14	29	43*
O=c1nc(N2CCOCC2)nc(N/N=C/c2ccc3c(c2)OCO3)[nH]1	-1	-16	-3	0	6
O=C(O)c1cccc(N/N=C/c2ccc(F)c(F)c2)c1	-2	2	-7	/	-7
Oc1ccc(/C=N/N(Cc2ccccc2)c2ccccc2)c(O)c1O	28	-75	29	27	128*
CCCCSc1nnc(-c2ccc(C)cc2)c2ccccc12	-10	52*	1	-2	-15
O=C(NC1CCCCC1)c1ccc(Br)o1	15	16	1	8	83*
Cc1cccc(NC(=O)CN2C(=O)N/C(=C/c3cc(C)n(-c4ccncc4)c3C)C2=O)c1	4	-13	19	30	-10
CCN1CCCC1CNC1=NCCCCC1 (configuration not stated)	4	-12	2	15	-17
O=C(O)COc1ccc2oc3ccccc3c2c1	-8	12	4	9	-1
CSc1nsc2nc(=O)c(/C=C3\C(C)=Nc4ccc(C)cc43)c(N)n12	6	-36	11	42*	2
Oc1ccc(Oc2ccc3c(C(F)(F)F)cc(C(F)(F)F)nc3n2)cc1	4	3	-5	0	132*
CCOC(=O)c1ccc(NC(=O)Nc2ccccn2)cc1	-1	22	1	12	/
CCC(=O)N1CCN=C1SCc1ccccc1	14	-7	11	29	41*
CCN(CC)S(=O)(=O)c1ccc(OC)c(NS(=O)(=O)c2ccc(F)cc2)c1	23	9	16	28	42*
CN(C)c1ccc(C(=O)NN2C(=O)c3ccccc3C2=O)cc1	-1	31	0	99*	-4
CC1CCN(S(=O)(=O)c2ccc3c(c2)c(=O)c(C(=O)NCc2ccco2)cn3C)CC1	15	-51	-2	9	-8
